Calb FLC: C. albicans growth modulation with fluconazole. C. albicans CaCi-2 (fluconazole-resistant clinical isolate) + fluconazole, Alamar Blue growth, 48 h. actives 0.57% (n = 300,000). growth inhibition, % (no concentration beside the values);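 active = growth inhibition above about 58% in most replicates, limit read from the data, passing the limit was not always enough; inconclusive = exactly half the replicates above a set limit; inactive = most replicates below a set limit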;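 also: all wells also contain fluconazole at 8 µg/ml as a sub-toxic cotreatment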
Mdm2-MdmX inh: inhibitors of human Mdm2/MdmX interaction | SaOS-2 split-luciferase Mdm2/MdmX complementation, luminescence | O15151+Q00987 | actives 3% (n = 330,000) | inhibition, % at 8 µM;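 active = inhibition of at least 50% at 8 µM in the primary screen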
Target sequence (O15151 whole entry, looked up): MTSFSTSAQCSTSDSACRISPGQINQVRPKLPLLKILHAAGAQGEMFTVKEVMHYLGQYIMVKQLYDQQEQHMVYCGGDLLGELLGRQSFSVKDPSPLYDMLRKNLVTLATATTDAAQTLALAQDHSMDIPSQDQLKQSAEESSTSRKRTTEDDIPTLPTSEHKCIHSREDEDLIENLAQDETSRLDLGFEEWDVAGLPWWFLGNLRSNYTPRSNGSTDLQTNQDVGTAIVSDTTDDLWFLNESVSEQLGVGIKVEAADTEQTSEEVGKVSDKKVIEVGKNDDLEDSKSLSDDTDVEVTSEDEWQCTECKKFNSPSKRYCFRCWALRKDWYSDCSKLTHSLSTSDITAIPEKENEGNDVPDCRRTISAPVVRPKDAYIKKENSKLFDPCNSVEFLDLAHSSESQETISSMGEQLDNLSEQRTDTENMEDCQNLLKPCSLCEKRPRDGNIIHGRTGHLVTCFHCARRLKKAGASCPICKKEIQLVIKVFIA
Target sequence (Q00987 whole entry, looked up): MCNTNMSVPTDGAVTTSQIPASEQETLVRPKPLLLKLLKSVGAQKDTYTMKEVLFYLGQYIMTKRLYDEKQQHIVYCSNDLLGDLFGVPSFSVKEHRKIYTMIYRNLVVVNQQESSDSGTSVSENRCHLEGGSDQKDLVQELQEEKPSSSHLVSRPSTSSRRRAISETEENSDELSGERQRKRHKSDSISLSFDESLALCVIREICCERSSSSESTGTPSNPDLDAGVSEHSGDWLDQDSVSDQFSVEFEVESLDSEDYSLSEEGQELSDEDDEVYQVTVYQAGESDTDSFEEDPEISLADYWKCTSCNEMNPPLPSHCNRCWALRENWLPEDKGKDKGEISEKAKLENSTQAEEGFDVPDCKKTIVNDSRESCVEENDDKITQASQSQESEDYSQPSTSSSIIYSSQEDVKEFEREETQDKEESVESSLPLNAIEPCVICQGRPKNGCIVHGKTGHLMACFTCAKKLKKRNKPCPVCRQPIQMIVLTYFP
Beta apoptosis: blocks beta cell apoptosis; INS-1E cytokine-induced death, ATP luminescence, 48 h; percent of positive-control rescue, neutral wells zero; protection from apoptosis, % (no concentration beside the values); actives 0.8% (n = 300,000);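 active = Every replicate reaches about 75%, or at least half do and their mean reaches it too, limit read from the data; inconclusive = At least half of replicates reach the limit but their mean does not; inactive = Under half of replicates reach the limit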;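 also: higher means more ATP so stronger rescue from cytokine killing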
NALP3 yeast inh: NALP3 inhibition in yeast; actives 0.39% (n = 330,000); inhibition, % at 10 µM; AID 2825; Yeast reconstituted NLRP3/ASC/caspase-1, beta-gal luminescence, 24 h;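 active = inhibition of 50% or more; inactive = inhibition below 50%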
CSC inhib: blocks cancer stem cells. cancer stem cell-like cells viability, luminescence. inhibition, % at 7.5 µM. actives 1.1% (n = 300,000). AID 2717; in the data active = inhibition above about 75%; inconclusive = no clear call, values can overlap the other calls; tested in HMLE shEcad cells
T cruzi inh: blocks replication of Trypanosoma cruzi | T. cruzi beta-gal in NIH3T3, luminescence, 90 h | inhibition, % (test concentration not listed) | actives 1.4% (n = 300,000);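 active = mean inhibition across valid replicates above about 55%, limit read from the data; inconclusive = mean below that limit but half or more replicates reach it; inactive = mean below it, under half of replicates reach it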;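 also: signal also drops with host cell toxicity which is not excluded here; higher percent means less beta-gal luminescence so fewer parasites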
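Incubation – ≥90 h infection period, 3 h prior cell attachment · System – NIH/3T3 fibroblasts plus reporter T. cruzi · Doses – compound pinned at 50 nL/well, DMSO · Read-out basis – percent inhibition of parasite-derived β-gal signal · Signal – luminescent β-galactosidase signal after 60 min lysis · Also added – 5000 T. cruzi trypomastigotes/well · Medium – Low-serum DMEM with 2% FBS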
Mdm2 MdmX conf: human Mdm2/MdmX binding inhibition, confirmed. shares compounds with Mdm2-MdmX inh. luminescent assay. inhibition, % at 8 µM. actives 55% (n = 10,000); in the data active = inhibition above about 40%
Full FLuc ctr: inhibits full-length luciferase, flagging false Mdm2/MdmX hits. shares compounds with Mdm2-MdmX inh. SaOS-2 full-length luciferase counterscreen, luminescence. inhibition, % at 8 µM. actives 77% (n = 6,200);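 active = mean inhibition at 8 µM reaching about 37%, which flags the compound as non-specific, limit read from the data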;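 also: p53-null SaOS-2 cells with luciferase driven by a doxycycline-inducible promoter; compound on cells about two nights before reading with doxycycline added after day one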
A number is an active result; . = inactive; ? = inconclusive; / = no result given. This is a sample that favours compounds with a hit; in the whole collection about 5.3% have one here.

SMILES | Calb FLC | Mdm2-MdmX inh | Beta apoptosis | NALP3 yeast inh | CSC inhib | T cruzi inh | Mdm2 MdmX conf | others
CC(=O)N1CC(C)Sc2ccc(S(=O)(=O)NCc3ccccc3Cl)cc21 (centres undefined) | . | . | . | . | . | . | /
COc1ccc(S(=O)(=O)N2c3ccccc3OCC2C)cc1 (centres undefined) | . | . | . | . | . | . | /
Cc1cc(-n2c(C)cc(C(=O)CN3C(=O)C(=O)N(C)C3=O)c2C)no1 | / | . | . | . | . | / | /
N#Cc1ccc2[nH]c(CO)c(-c3ccccc3)c2c1 | . | . | . | . | . | . | /
O=C(Nc1ccc(N2CCOCC2)cc1)c1cnsn1 | . | 70.2 | / | . | / | . | 67.8 | Full FLuc ctr=.
CCOc1ccc(CNC(=O)c2ccc(Sc3ccc(C)cc3)c(NC(C)=O)c2)cc1OC | . | . | . | . | . | . | /
CCOC(=O)c1cnc(Nc2nc3ccccc3o2)nc1CSc1nnc(C)s1 | . | . | . | . | . | . | /
CCN(Cc1ccccc1)c1ccc(/C=N/NC(=S)NC(C)C)cc1 | ? | . | . | . | ? | . | /
Cc1ccc(C)c(Nc2cc(C)nc(-c3ccccc3O)n2)c1 | . | 58.7 | . | . | . | . | 61.8 | Full FLuc ctr=49.0
Cc1ccc(-c2csc(NC(=O)c3ccc(C)o3)n2)cc1 | . | . | / | . | / | . | /
COc1cccc2c1C(=O)c1c(O)c3c(c(O)c1C2=O)C[C@@](O)(C(=O)CO)C[C@@H]3O[C@H]1C[C@H](N)[C@@H](O)[C@H](C)O1 | / | 94.2 | . | . | . | . | 99.5 | Full FLuc ctr=.
COc1ccc(NC(=O)C(=O)NCCC2CCCCN2S(=O)(=O)c2ccccc2)cc1 (centres undefined) | . | 55.1 | / | . | . | . | 78.7 | Full FLuc ctr=56.1
COc1cc2c3nnc(-c4ccc(F)cc4)c-3cn(Cc3ccccc3)c2cc1OC | . | 100 | . | . | . | . | 94 | Full FLuc ctr=57
COc1ccc(-c2nc(NC(=O)Cn3c(=O)oc4ccccc43)sc2C)cc1 | . | . | . | . | . | . | /
C[C@H]1CN([C@@H](C)CO)C(=O)c2cccc(NC(=O)Nc3ccc(C(F)(F)F)cc3)c2O[C@@H]1CN(C)S(=O)(=O)c1ccc(Cl)cc1 | / | 57.7 | . | . | 130.1 | / | .
C[C@H](CO)N1C[C@H](C)[C@@H](CN(C)S(=O)(=O)c2ccc(F)cc2)Oc2ccc(NC(=O)Nc3ccc(C(F)(F)F)cc3)cc2C1=O | / | 75.1 | . | . | 87.4 | / | .
CCOC(=O)c1cc(-c2ccccc2)sc1NC(=O)CN1C(=O)c2ccccc2C1=O | . | . | . | . | . | . | /
COc1ccc(NC(=O)CNC(=O)c2sc3ccccc3c2Cl)c(OC)c1 | / | 77 | . | . | / | / | .
O=C(CCN1C(=O)/C(=C/c2ccccc2Cl)SC1=S)NCCc1ccc(O)cc1 | . | 78.4 | . | . | . | . | . | Full FLuc ctr=47.8
O=C(C1CCCO1)N1CCN(C(=S)Nc2ccc(Br)cc2)CC1 (centres undefined) | . | . | / | . | . | . | /
C/C(=N\Nc1ccc([N+](=O)[O-])cc1)c1ccco1 | . | . | . | . | . | . | /
CCn1c(=O)c(C(=O)Nc2ccccc2S(N)(=O)=O)c(O)c2ccccc21 | . | 56 | . | . | / | . | .
Cc1ccc2c(c1)C1CN(C)CCC1N2S(=O)(=O)c1cc(C(F)(F)F)ccc1Cl (centres undefined) | / | . | . | . | . | / | /
C=CCn1c(SCc2c(C)noc2C)nc2sc3c(c2c1=O)CCCC3 | . | 52 | . | . | . | . | 55 | Full FLuc ctr=41
Cc1ccc(NS(=O)(=O)c2ccc(C(=O)NNC(=O)c3ccccc3O)cc2)cc1 | . | 62 | . | . | . | . | 55 | Full FLuc ctr=52
SMILES | Calb FLC | Mdm2-MdmX inh | Beta apoptosis | NALP3 yeast inh | CSC inhib | T cruzi inh | Mdm2 MdmX conf | others
Cc1cc(C)c2sc(N(CCCN(C)C)C(=O)c3ccc(S(=O)(=O)N4CCc5ccccc5C4)cc3)nc2c1 | . | 99 | / | . | . | . | 99 | Full FLuc ctr=42
COc1ccc(C(=O)Nc2cc(C)c3c(=O)oc4ccccc4c3n2)cc1 | . | 74 | . | . | . | . | .
O=C1COc2ccc(C(=O)COC(=O)Cn3cnc4ccccc43)cc2N1 | / | . | . | . | . | . | /
Cn1c(=O)c2c(O)cc(=O)[nH]c2n(-c2ccccc2)c1=O | . | . | . | . | . | . | /
Cc1ccc(S(=O)(=O)N(C)C[C@@H]2Oc3ccc(NC(=O)CCC(F)(F)F)cc3CC(=O)N([C@@H](C)CO)C[C@@H]2C)cc1 | / | 58.8 | . | . | . | / | 56.6 | Full FLuc ctr=63.4
COc1cc(/C=C(/C#N)c2nc3ccccc3[nH]2)ccc1OCC(=O)Nc1ccccc1C | / | 100 | . | . | 83 | / | .
CCn1c(=O)c(C(=O)CN2CCN(S(=O)(=O)c3ccccc3)CC2)c(N)n(Cc2ccccc2)c1=O | . | . | . | . | . | . | /
O=C(c1nnsc1S(=O)c1ccc(Cl)cc1)N1CCOCC1 (centres undefined) | . | 99 | / | . | / | 63 | 94 | Full FLuc ctr=53
O=C(N/N=C\c1ccc([N+](=O)[O-])s1)c1cncc(Br)c1 | 108 | 58 | 84 | . | . | . | 44 | Full FLuc ctr=45
CCN1C/C(=C/c2ccc(OC)c(O)c2)C(=O)/C(=C/c2ccc(OC)c(O)c2)C1 | . | 100 | 97 | . | 102 | . | 100 | Full FLuc ctr=41
Cc1cc(C)n(-c2cc(C)c(C)cc2Br)n1 | . | . | . | . | / | . | /
C=CCNC(=S)NNC(=O)c1ccccc1 | . | . | . | . | . | . | /
COc1ccc(NC(=O)/C(=C\c2cc(OC)c(OC)cc2[N+](=O)[O-])NC(=O)c2ccccc2)cc1 | . | 51.6 | . | . | / | . | .
O=C(NCc1ccccc1)c1n[nH]nc1-c1ccccc1O | . | . | . | . | . | . | /
Cc1ccc(C(=O)N2CCCC(CCC(=O)N3CCN(c4ccccn4)CC3)C2)cc1 (centres undefined) | . | . | . | . | / | . | /
Cc1ccc(OCCCCNC2CCCC(C)C2C)c(C)c1 (centres undefined) | . | 55.9 | . | . | . | 56.8 | .
CC(C)CCNC(=O)c1ccccc1SCC(=O)NC1CCCCCCC1 | / | . | . | . | . | / | /
COC(=O)Nc1sccc1C(=O)Nc1sccc1C(=O)OC | . | 61 | . | . | . | . | .
O=C(N/N=C/c1ccc2c(c1)OCO2)c1cc(-c2ccncc2)nc2ccccc12 | . | 51 | . | . | . | . | 44 | Full FLuc ctr=59
O=C(CCN1C(=O)/C(=C/c2ccccc2Cl)SC1=S)Nc1cccnc1 | . | . | . | . | . | . | /
COc1ccc(CN(C)CCc2ccccn2)cc1OC | . | . | . | . | . | / | /
Fc1ccc(NC(=S)NNc2ncc(C(F)(F)F)cc2Cl)c(F)c1 | . | 77.3 | . | . | . | . | 48.8 | Full FLuc ctr=66.8
CCS(=O)(=O)Nc1cccc(-c2ccc3nnc(C)n3n2)c1 | . | . | . | . | . | . | /
O=C1C(Cl)=C(N2CCOCC2)C(=O)N1CCc1ccccc1 | . | . | . | . | . | . | /
Cc1cccc(N2CCN(C(=O)c3cc4c(=O)n(C)c5ccccc5c4n3C)CC2C)c1 (centres undefined) | . | 52 | . | . | . | . | .

High-throughput results from PubChem BioAssay.
